In ChEMBL document CHEMBL1949587 (Bioorg Med Chem, 2012):
≈ marks a conversion by molar mass, not a printed value. Calls of active or inactive are those of the source. The rule behind the calls is not given here.

Tests used:
HUVEC [1] = test: Antiangiogenic activity in HUVEC co-cultured with fibroblasts assessed as inhibition of capillary-like tube formation at 4 uM after 11 days by microscopic staining method relative to control; assay type: functional; conditions: Homo sapiens, 264 h
How it was run: (§1)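 Commercial co-culture kit of HUVEC and fibroblasts, given compound at final 4 or 20 μM and held at 37 °C, 5% CO₂ for 11 days. Tubes fixed with 70% ethanol and stained for CD31, then photographed under a microscope. Tube area quantified by image analysis and inhibition calculated against control taken as 100%.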

HUVEC [2] = test: Antiangiogenic activity in HUVEC co-cultured with fibroblasts assessed as inhibition of capillary-like tube formation at 20 uM after 11 days by microscopic staining method relative to control; assay type: functional; conditions: Homo sapiens, 264 h; how it was run: as §1
[3] = Apparent oral clearance in nude mouse at 30 mg/kg, po by LC-MS/MS analysis; assay type: ADME, organism-based; parameters: dose 30 mg/kg, route oral; conditions: in vivo
How it was run: (§2)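 Female nude mice given single oral dose in DMSO/Cremophor EL/1% Tween 80 (1:1:8 v/v/v) by stomach sonde. Blood taken at 30 min, 1, 2, 4, 7 and 24 h (n = 2/time point). Plasma precipitated with CH3CN/MeOH plus internal standard, filtered, measured by LC-MS/MS (LLOQ 20 ng/mL). Parameters by non-compartmental analysis; CL given as CL/F.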

[4] = Tmax in nude mouse at 30 mg/kg, po by LC-MS/MS analysis; assay type: ADME, organism-based; parameters: dose 30 mg/kg, route oral; conditions: in vivo; how it was run: as §2
[5] = Oral bioavailability in nude mouse at 10 mg/kg by LC-MS/MS analysis; assay type: ADME, organism-based; conditions: in vivo; how it was run: as §2
Calu-6 [6] = test: Antitumor activity against human Calu6 cells xenografted in po dosed BALB/c mouse assessed as tumor growth inhibition administered qd for 11 days; assay type: functional; conditions: for ED50: Calu-6, po, 264 h
How it was run: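 Calu-6 cells in Hanks' balanced salt solution, 5.0 × 10⁶ per mouse, implanted s.c. in flank of female Balb/c nude mice. Once tumors reached 150 mm³, oral dosing once daily for 11 days. Tumor volume = 1/2 × long × short² diameter; growth inhibition from volume change in treated versus control group.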

NCI-H441 = test: Antiproliferative activity against human NCI-H441 cells assessed as cell growth inhibition; assay type: cell-based
IGROV-1 = test: Antiproliferative activity against human IGROV1 cells assessed as cell growth inhibition; assay type: cell-based
DU-145 = test: Antiproliferative activity against human DU145 cells assessed as cell growth inhibition; assay type: cell-based
PC-3 = test: Antiproliferative activity against human PC3 cells assessed as cell growth inhibition; assay type: cell-based
ASPC1 = test: Antiproliferative activity against human AsPC1 cells assessed as cell growth inhibition; assay type: cell-based
CAPAN-1 = test: Antiproliferative activity against human Capan1 cells assessed as cell growth inhibition; assay type: cell-based
BXPC-3 = test: Antiproliferative activity against human BxPC3 cells assessed as cell growth inhibition; assay type: cell-based
PANC-1 = test: Antiproliferative activity against human PANC1 cells assessed as cell growth inhibition; assay type: cell-based
NCI-N87 = test: Antiproliferative activity against human NCI-N87 cells assessed as cell growth inhibition; assay type: cell-based
C32 = test: Antiproliferative activity against human C32 cells assessed as cell growth inhibition; assay type: cell-based
[7] = molecular target: Tyrosine-protein kinase receptor UFO (Homo sapiens, UniProt P30530); test: Inhibition of AXL
[8] = molecular target: Macrophage-stimulating protein receptor (Homo sapiens, UniProt Q04912); test: Inhibition of RON
[9] = molecular target: Fibroblast growth factor receptor 2 (Homo sapiens, UniProt P21802); test: Inhibition of FGFR2
[10] = molecular target: Hepatocyte growth factor receptor (Homo sapiens, UniProt P08581); test: Inhibition of MET
[11] = molecular target: Receptor-type tyrosine-protein kinase FLT3 (Homo sapiens, UniProt P36888); test: Inhibition of FLT3
[12] = molecular target: Tyrosine-protein kinase Lyn (Homo sapiens, UniProt P07948); test: Inhibition of Lyn
[13] = molecular target: Tyrosine-protein kinase Lck (Homo sapiens, UniProt P06239); test: Inhibition of LCK
[14] = molecular target: Tyrosine-protein kinase ABL1 (Homo sapiens, UniProt P00519); test: Inhibition of ABL
[15] = molecular target: Protein-tyrosine kinase 6 (Homo sapiens, UniProt Q13882); test: Inhibition of BRK
[16] = Inhibition of PKA
[17] = molecular target: Glycogen synthase kinase-3 beta (Homo sapiens, UniProt P49841); test: Inhibition of GSK3-beta
HepG2 = test: Antiproliferative activity against human HepG2 cells assessed as cell growth inhibition; assay type: cell-based
[18] = Clearance in mouse liver microsome at 5 uM after 60 mins by LC-MS/MS analysis; assay type: ADME; conditions: liver microsomes, read-out: CLH
How it was run: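 Test compound at 5 µM incubated with mouse liver microsomes, 1.0 mg protein/mL, in 50 mM potassium phosphate pH 7.4 at 37 °C. Started by adding NADPH generating system (glucose 6-phosphate 3.2 mM, β-NADP 2.6 mM, MgCl2 6.5 mM). Substrate depletion measured against internal standard. Intrinsic clearance is the first-order decay constant normalized to protein.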

[19] = Solubility of the compound in fasted state simulated intestinal fluid at 10 mM after 2 hrs by HPLC-UV analysis; assay type: physicochemical
How it was run: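 Triplicate samples made from 10 mM DMSO stocks. DMSO evaporated (1 h), residue dissolved in FaSSIF and shaken 2 h. Solutions filtered, filtrate analysed by UV or HPLC-UV against a four-point calibration curve from the stocks. Result in µg/mL.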

[20] = Oral bioavailability in nude mouse at 30 mg/kg by LC-MS/MS analysis; assay type: ADME, organism-based; conditions: in vivo; how it was run: as §2
Calu-6 [21] = test: Antitumor activity against human Calu6 cells xenografted in BALB/c mouse assessed as tumor growth inhibition at 150 mg/kg, po qd for 11 days; assay type: functional, organism-based; parameters: dose 150 mg/kg
How it was run: (§3)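 Female Balb/c nude mice carried s.c. flank Calu-6 xenografts, 5.0×10⁶ cells in Hanks' solution. At 200 mm³, mice were randomized into 4 groups (n = 5): vehicle, 150 mg/kg, sunitinib 80 mg/kg, or both. Each group dosed orally once daily for 11 days. Volume = 1/2 × long × short². Inhibition from volume change against control.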

Calu-6 [22] = test: Antitumor activity against human Calu6 cells xenografted in BALB/c mouse assessed as tumor growth inhibition at 150 mg/kg, po qd for 11 days in presence of sunitinib; assay type: functional, organism-based; parameters: dose 150 mg/kg; how it was run: as §3

Tyrosine-protein kinase Lyn, sequence (P07948 whole entry): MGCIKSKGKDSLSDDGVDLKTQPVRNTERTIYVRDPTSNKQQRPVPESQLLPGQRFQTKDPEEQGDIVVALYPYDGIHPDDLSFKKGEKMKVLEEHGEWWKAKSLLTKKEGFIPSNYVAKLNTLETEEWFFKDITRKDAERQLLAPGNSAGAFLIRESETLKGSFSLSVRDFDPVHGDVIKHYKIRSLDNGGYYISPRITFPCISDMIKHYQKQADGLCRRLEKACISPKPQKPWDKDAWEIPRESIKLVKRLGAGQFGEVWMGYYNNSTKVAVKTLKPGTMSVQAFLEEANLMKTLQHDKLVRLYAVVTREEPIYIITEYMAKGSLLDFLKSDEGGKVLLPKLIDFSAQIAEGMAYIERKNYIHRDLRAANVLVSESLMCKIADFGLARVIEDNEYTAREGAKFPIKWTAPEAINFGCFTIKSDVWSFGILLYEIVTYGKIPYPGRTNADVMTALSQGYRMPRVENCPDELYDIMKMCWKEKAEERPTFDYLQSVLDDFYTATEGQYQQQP
Macrophage-stimulating protein receptor, sequence (Q04912 25-304 limits assumed): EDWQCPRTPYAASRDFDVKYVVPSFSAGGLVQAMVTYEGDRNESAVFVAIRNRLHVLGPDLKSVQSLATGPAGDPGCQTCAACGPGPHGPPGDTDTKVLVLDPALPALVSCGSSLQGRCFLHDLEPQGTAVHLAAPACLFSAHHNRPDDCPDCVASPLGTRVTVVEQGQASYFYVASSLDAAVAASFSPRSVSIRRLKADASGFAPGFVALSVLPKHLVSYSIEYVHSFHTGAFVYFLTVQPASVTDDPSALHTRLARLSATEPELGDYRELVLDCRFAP
Macrophage-stimulating protein receptor, sequence (Q04912 310-1400 limits assumed): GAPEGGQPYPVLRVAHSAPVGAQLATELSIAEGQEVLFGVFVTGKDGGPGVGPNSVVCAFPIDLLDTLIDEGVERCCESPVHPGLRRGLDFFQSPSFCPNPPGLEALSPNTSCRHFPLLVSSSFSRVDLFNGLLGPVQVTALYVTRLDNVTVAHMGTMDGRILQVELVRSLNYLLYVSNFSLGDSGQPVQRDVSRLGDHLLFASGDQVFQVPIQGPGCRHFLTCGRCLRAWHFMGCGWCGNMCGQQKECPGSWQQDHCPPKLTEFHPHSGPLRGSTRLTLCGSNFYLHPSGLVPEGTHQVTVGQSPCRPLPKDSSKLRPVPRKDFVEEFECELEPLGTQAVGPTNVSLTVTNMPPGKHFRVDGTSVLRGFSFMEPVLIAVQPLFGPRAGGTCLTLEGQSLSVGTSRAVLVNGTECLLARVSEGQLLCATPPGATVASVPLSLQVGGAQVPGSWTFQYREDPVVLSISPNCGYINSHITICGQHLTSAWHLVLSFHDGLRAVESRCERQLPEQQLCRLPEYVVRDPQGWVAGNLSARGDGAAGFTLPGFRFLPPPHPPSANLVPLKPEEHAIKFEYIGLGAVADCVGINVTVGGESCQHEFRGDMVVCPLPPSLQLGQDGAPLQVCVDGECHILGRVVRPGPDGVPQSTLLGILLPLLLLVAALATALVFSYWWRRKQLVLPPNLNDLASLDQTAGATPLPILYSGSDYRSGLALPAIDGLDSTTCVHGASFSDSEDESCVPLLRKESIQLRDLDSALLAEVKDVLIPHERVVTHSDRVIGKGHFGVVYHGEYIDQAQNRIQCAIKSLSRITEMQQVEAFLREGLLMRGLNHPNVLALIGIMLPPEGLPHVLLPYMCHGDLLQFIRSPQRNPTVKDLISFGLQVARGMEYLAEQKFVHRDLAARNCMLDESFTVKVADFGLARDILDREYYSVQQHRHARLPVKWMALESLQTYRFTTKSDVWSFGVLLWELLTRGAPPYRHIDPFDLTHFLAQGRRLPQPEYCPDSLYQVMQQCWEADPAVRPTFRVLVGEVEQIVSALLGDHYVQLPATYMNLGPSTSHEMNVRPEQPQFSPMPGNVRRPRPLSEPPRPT
Receptor-type tyrosine-protein kinase FLT3, sequence (P36888 whole entry): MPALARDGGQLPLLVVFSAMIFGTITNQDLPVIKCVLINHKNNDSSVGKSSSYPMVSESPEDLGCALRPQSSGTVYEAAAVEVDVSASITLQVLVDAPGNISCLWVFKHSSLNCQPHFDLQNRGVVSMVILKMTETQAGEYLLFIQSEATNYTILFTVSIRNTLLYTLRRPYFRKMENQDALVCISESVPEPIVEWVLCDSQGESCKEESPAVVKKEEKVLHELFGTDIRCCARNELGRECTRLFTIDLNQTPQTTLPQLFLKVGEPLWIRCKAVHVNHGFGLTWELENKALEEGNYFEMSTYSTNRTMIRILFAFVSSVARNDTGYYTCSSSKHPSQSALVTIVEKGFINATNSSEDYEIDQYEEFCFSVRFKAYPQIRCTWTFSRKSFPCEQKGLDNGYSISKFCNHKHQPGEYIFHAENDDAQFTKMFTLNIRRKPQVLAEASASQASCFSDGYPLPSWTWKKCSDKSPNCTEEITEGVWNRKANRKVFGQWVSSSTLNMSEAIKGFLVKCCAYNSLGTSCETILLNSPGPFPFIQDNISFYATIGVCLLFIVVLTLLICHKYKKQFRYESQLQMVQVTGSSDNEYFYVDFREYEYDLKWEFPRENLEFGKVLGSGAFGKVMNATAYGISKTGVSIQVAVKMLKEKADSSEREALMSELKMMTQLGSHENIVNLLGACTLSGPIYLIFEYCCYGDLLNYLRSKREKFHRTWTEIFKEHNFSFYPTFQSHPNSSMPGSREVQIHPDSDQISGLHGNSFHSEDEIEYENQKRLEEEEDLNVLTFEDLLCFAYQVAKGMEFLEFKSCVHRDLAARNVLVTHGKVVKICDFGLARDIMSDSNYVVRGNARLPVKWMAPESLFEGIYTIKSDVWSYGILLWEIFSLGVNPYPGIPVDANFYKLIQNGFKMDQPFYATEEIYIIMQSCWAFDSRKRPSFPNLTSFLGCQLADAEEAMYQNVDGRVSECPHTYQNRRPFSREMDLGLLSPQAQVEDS
Tyrosine-protein kinase ABL1, sequence (P00519 whole entry): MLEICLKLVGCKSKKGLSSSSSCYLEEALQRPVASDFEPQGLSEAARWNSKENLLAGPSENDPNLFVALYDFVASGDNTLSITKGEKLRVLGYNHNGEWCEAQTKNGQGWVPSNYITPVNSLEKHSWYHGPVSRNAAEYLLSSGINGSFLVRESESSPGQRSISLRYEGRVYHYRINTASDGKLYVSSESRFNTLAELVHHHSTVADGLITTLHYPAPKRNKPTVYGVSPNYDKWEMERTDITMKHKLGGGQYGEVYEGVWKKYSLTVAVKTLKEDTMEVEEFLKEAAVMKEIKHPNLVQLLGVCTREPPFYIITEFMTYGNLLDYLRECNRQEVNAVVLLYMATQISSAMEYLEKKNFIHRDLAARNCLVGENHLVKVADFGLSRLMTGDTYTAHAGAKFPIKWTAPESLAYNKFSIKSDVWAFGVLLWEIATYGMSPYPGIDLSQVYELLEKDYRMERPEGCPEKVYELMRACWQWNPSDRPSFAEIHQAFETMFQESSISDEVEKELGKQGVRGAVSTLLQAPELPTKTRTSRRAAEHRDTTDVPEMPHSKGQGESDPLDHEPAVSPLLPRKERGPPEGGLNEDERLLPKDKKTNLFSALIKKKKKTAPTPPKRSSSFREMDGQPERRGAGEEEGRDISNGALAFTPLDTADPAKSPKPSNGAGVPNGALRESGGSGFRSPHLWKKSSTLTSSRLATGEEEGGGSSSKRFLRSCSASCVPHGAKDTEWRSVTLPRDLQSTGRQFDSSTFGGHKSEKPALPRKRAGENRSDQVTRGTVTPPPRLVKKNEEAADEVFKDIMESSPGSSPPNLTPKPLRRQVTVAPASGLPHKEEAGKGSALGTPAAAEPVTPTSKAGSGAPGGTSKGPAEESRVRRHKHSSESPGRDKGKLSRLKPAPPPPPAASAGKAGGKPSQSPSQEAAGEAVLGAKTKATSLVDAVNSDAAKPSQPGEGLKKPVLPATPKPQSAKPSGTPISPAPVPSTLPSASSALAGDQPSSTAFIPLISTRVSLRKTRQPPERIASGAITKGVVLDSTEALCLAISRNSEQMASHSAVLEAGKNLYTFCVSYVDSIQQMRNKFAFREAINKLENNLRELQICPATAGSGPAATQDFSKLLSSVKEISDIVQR
Tyrosine-protein kinase Lck, sequence (P06239 whole entry): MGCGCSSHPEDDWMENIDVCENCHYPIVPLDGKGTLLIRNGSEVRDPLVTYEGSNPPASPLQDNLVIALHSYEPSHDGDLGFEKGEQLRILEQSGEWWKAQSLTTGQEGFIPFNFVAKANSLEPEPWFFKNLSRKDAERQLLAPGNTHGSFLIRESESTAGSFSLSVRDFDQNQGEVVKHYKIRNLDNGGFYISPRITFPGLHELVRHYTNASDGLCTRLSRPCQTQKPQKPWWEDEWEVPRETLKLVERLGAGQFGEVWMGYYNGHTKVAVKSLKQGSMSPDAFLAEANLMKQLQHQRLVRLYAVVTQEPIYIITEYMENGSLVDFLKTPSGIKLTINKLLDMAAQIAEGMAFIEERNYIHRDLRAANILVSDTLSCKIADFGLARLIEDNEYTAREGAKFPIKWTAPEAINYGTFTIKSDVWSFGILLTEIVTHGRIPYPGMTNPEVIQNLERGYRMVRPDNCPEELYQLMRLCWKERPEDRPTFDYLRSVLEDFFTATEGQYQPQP
Protein-tyrosine kinase 6, sequence (Q13882 whole entry): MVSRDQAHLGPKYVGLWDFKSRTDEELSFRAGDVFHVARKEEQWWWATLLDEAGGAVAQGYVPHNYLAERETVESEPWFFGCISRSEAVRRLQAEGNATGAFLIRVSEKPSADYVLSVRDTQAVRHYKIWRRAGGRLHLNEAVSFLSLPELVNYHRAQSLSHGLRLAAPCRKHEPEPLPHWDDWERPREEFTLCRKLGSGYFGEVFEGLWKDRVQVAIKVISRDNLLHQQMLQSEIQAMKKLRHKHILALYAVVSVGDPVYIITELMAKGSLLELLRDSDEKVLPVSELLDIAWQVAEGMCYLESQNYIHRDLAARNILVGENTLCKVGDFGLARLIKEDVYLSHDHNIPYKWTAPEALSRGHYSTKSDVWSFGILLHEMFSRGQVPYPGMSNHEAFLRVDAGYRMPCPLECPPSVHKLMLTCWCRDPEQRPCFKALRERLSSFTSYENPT

COc1ccc(C(=O)NC[C@H](O)CO)cc1/C=C/c1ccc(Cl)cc1
inhibition at 4 µM (HUVEC [1]): 41% | inhibition at 20 µM (HUVEC [2]): 93% | CL/F [3]: 5.6 mL/min/kg | Tmax [4]: 1 h | bioavailability [5]: 90% | TGI (Calu-6 [6]): Dose-dependent effect | ED50 (Calu-6 [6]): 2.3 mg/kg | IC50 (NCI-H441): 34 µM | IC50 (IGROV-1): 1.4 µM | IC50 (DU-145): 23 µM | IC50 (PC-3): 17 µM | IC50 (ASPC1): 63 µM | IC50 (CAPAN-1): 67 µM | IC50 (BXPC-3): 51 µM | IC50 (PANC-1): 49 µM | IC50 (NCI-N87): 52 µM | IC50 (C32): 46 µM | IC50 [7]: > 50 µM | IC50 [8]: > 50 µM | IC50 [9]: > 50 µM | IC50 [10]: > 50 µM | IC50 [11]: > 50 µM | IC50 [12]: > 50 µM | IC50 [13]: > 50 µM | IC50 [14]: > 50 µM | IC50 [15]: > 50 µM | IC50 [16]: > 50 µM | IC50 [17]: > 50 µM | IC50 (HepG2): 28 µM | microsomal CLint at 5 µM [18]: 12 µL/min/mg | solubility at 2 h, 10000 µM [19]: 263 µg/mL (≈ 727 µM)

COc1ccc(C(=O)NC[C@@H](O)CO)cc1/C=C/c1ccc(Cl)cc1
inhibition at 4 µM (HUVEC [1]): 38% | inhibition at 20 µM (HUVEC [2]): 86% | CL/F [3]: 5.8 mL/min/kg | Tmax [4]: 1 h | bioavailability [20]: 100% | TGI (Calu-6 [6]): Dose-dependent effect | ED50 (Calu-6 [6]): 3.2 mg/kg | TGI (Calu-6 [21]): Active | TGI (Calu-6 [22]): Active | IC50 (NCI-H441): 25 µM | IC50 (IGROV-1): 0.92 µM | IC50 (DU-145): 5.3 µM | IC50 (PC-3): 24 µM | IC50 (ASPC1): 55 µM | IC50 (CAPAN-1): 47 µM | IC50 (BXPC-3): 27 µM | IC50 (PANC-1): 39 µM | IC50 (NCI-N87): 52 µM | IC50 (C32): 38 µM | IC50 [7]: > 50 µM | IC50 [8]: > 50 µM | IC50 [9]: > 50 µM | IC50 [10]: > 50 µM | IC50 [11]: > 50 µM | IC50 [12]: > 50 µM | IC50 [13]: > 50 µM | IC50 [14]: > 50 µM | IC50 [15]: > 50 µM | IC50 [16]: > 50 µM | IC50 [17]: > 50 µM | IC50 (HepG2): 16 µM | microsomal CLint at 5 µM [18]: 7 µL/min/mg | solubility at 2 h, 10000 µM [19]: 225 µg/mL (≈ 622 µM)
